“Also recorded” adds a separate entry of the source. Where no end group is shown, it is not given here.

One data set has as its system SW620 cells. Nature of the data set: confocal fluorescence microscopy of peptide binding, SW620. The format is cell-based, human. As to conditions: 5 μM peptide, 3 min at RT; SW620 low EGFR expression. The essentials: (§1)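 HT29 cells kept in McCoy's medium; SW480 and SW620 cells in DMEM. All with 10% FBS and 1% penicillin–streptomycin at 37 °C, 5% CO2. ~10^3 cells grown on coverslips to ~80% confluence, washed in PBS and incubated with 5 μM Cy5.5-labeled test or control peptide for 3 min at RT. Cells washed, fixed in 4% PFA for 5 min and mounted with DAPI; confocal imaging with 63× oil objective. Intensities quantified from five cells in two independent images.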

Data set [1] can be described thus: fluorescence spectra of Cy5.5-labeled peptides. The format is physicochemical. As to conditions: 10 μM in PBS, λex=671 nm.
Data set [2] relates to EGFR in HT29 cells (siCL vs siEGFR). Nature of the data set: siRNA knockdown of EGFR, confocal microscopy of peptide binding. The format is cell-based, human. As to conditions: for intensity siCL vs siEGFR (in words): HT29, confocal; for binding/intensity in HT29 knockdown cells (siEGFR) / binding to control HT29 cells (siCL): confocal; for binding/intensity in HT29 knockdown cells (siEGFR): EGFR-targeting siRNA; for binding to control HT29 cells (siCL): nontargeting siRNA. A digest of the protocol: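 HT29 cells, with penicillin–streptomycin omitted, transfected using DharmaFECT with EGFR-targeting or nontargeting pool siRNA. Cells incubated with Cy5.5-labeled test and control peptides, then fixed in 4% PFA or methanol. Stained with mouse anti-EGFR (1:1000) overnight at 4 °C, then AF488 goat anti-mouse (1:500) 1 h at RT. Mounted with DAPI; confocal imaging with 63× oil objective.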

Data set [3] has as its system HT29 cells. In words: confocal fluorescence microscopy of peptide binding, HT29. The format is cell-based, human. As to conditions: 5 μM peptide, 3 min at RT; HT29 high EGFR expression. A digest of the protocol:
as §1

The subject of data set [4] is spontaneous colonic adenomas in CPC;Apc mice. In words: in vivo near-infrared fluorescence endoscopy of colon in CPC. Further details: species or system mouse. The settings on record: for T/B ratio (log2), flat lesions / T/B ratio (log2), polyps: mean±s.d., n=15; for target-to-background ratio, flat lesions / target-to-background ratio, polyps: 1.5 ml, 5 min incubation; for target-to-background ratio, flat lesions: flat lesions n=15, 5 mice; for target-to-background ratio, polyps: polyps n=15, 5 mice. The essentials: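 CPC;Apc mice (Cdx2-Cre, floxed Apc allele), n=5, aged 7–10 months, under 2–4% isoflurane in oxygen by nose cone. Colon rinsed with water under white light. Cy5.5-labeled peptides (100 μM) delivered topically through the endoscope channel and left 5 min, then unbound peptide rinsed off. Imaging with small-animal NIR fluorescence endoscope; lesions excised for H&E. T/B ratios log-transformed; fold-change taken as anti-log of difference.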

A further data set has as its system SW480 cells. In words: confocal fluorescence microscopy of peptide binding, SW480. The format is cell-based, human. As to conditions: 5 μM peptide, 3 min at RT; SW480 medium EGFR expression. A digest of the protocol:
as §1

Data set [5] concerns EGFR phosphorylation, Akt and Erk1/2 phosphorylation in HT29 cells. Nature of the data set: effect of peptide on cell signaling, western blot. The format is cell-based, human. The settings on record: 5 and 100 μM, 10, 20 and 120 min. A digest of the protocol: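 HT29 cells held in serum-free medium for 16 h, then exposed to Cy5.5-labeled peptide at 5 or 100 μM for 10, 20 or 120 min. EGF at 100 ng/ml for the same times served as reference. Cells lysed in RIPA with protease inhibitors, followed by SDS gel electrophoresis, PVDF transfer and chemiluminescent immunoblotting. Probes: EGFR, phospho-EGFR, AKT, phospho-AKT (S473), ERK1/2, phospho-ERK1/2 and tubulin.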
On the technique in general: Immunoblotting shows a protein as a band on a membrane.

Another data set deals with human colonic dysplasia. In words: binding of peptide and antibody to human colonic specimens, confocal microscopy. The essentials: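 Human colonic biopsies from routine colonoscopy, frozen in OCT, cut at 10 μm. Sections incubated with 5 μM Cy5.5-labeled peptide in PBS for 10 min at RT, then rabbit anti-EGFR (1:1000) overnight at 4 °C and AF488 goat anti-rabbit (1:500) 1 h at RT. Sections fixed in 4% PFA and mounted with DAPI; confocal imaging at 20×. Mean intensity taken from three 30×30 μm² boxes within surface epithelium per specimen. Histology reviewed by GI pathologist.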

Data set [6] deals with HT29 cells. Nature of the data set: apparent association time constant, flow cytometry. The format is binding, human. As to conditions: from k, 5 μM QRH*-Cy5.5, 4 °C. A digest of the protocol:
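HT29 cells detached with PBS-based dissociation buffer; ~10^5 cells incubated with 5 μM Cy5.5-labeled test peptide at 4 °C for intervals from 0 to 20 min. Cells washed in cold PBS, fixed in 4% PFA and analysed by flow cytometry. Median fluorescence taken as a ratio to cells without peptide at each time point. Rate constant k fitted to y(t)=Imax[1−exp(−kt)]. Six independent experiments.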
(In general: In flow cytometry, cells or beads pass a laser one at a time.)

For data set [7], the system named is dysplastic crypts in polyps. Nature of the data set: binding to dysplastic crypts in mouse polyp specimens, immunofluorescence. As to conditions: optimal cutting temperature-embedded mouse specimens. A digest of the protocol:
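Mouse polypoid dysplasia frozen in OCT and cut at 10 μm. Sections stained with goat anti-mouse anti-EGFR (1:1000) plus AF488-labeled secondary antibody, washed in PBS, fixed in 4% PFA for 10 min and mounted with DAPI. Confocal microscopy used; adjacent sections stained with H&E.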

The subject of data set [8] is human dysplastic colorectal polyps. The settings on record: FITC-labeled, confocal endomicroscopy; cited from earlier work.
The target of data set [9] is Epidermal growth factor receptor (EGFR) (human (endogenous in HT29, SW480, SW620), UniProt P00533 25-1210). Nature of the data set: immunostaining of cells or tissue.
[10] abbreviates: NIR endoscopy, topical 100 μM, 5 min.
Where [11] appears, read: anti-log of difference in log-transformed data.

Regarding PEHKRRQ [PEH*-Cy5.5], in the data set on SW620 cells, the “binding to cell surface (SW620)” value was “Minimal binding”. Also, in data set [1], the peak emission worked out at 710 nm. Further, in data set [2], the “intensity siCL vs siEGFR (in words)” value is reported as “nonsignificant decrease”, the “binding/intensity in HT29 knockdown cells (siEGFR)” value is listed as “minimal binding” and the “binding to control HT29 cells (siCL)” value was “minimal binding”. Further, in the data set with HT29 cells [3], the “binding to cell surface (HT29)” value is recorded as “Minimal binding”. In data set [4] (setting [10]), the “fluorescence signal from flat lesions” value is recorded as “Minimal signal” and the “fluorescence signal from polyp” value is listed as “Minimal signal”. Further, in data set [4] (topical 100 μM), the “T/B ratio (log2), flat lesions” value is 0.36±0.47 log2 and the “T/B ratio (log2), polyps” value came out at 0.62±0.77 log2. Besides, the “binding to cell surface (SW480)” value with SW480 cells is on record as “Minimal binding”.
On to QRHKPRE, for which the “EGFR phosphorylation / downstream signaling” value in data set [5] is “No downstream signaling was observed; also recorded: lack of cytoplasmic signaling”. Besides, the “mean fluorescence intensity, dysplasia compared with normal” value in the data set with human colonic dysplasia (5 μM, 10 min at RT, dysplasia n=29, normal n=15) is 19.4 fold. In addition, in data set [4] (topical 100 μM), the “target-to-background ratio, flat lesions” value was 2.7±0.7 and the “target-to-background ratio, polyps” value was determined as 4.0±1.7.
With QRHKPRE [QRH*-Cy5.5], the peak emission in data set [1] amounted to 710 nm. The “time scale for binding” value in the data set with HT29 cells [6] is on record as 2.46 min. Further, the “EGFR phosphorylation / downstream signaling” value in data set [5] is “no evidence of either EGFR phosphorylation or downstream phosphorylation of Akt and Erk1/2”. Besides, in data set [2], the “intensity siCL vs siEGFR (in words)” value is given as “significantly higher intensities for siCL-transfected HT29 cells”, the “binding/intensity in HT29 knockdown cells (siEGFR)” value is “Reduced fluorescence intensity” and the “binding to control HT29 cells (siCL)” value was “bind strongly to the surface; also recorded: strong binding”. Besides, the “binding to dysplastic crypts in polyps” value in data set [7] is given as “increased fluorescence intensity”. The “area under ROC curve (AUC)” value in the data set with human colonic dysplasia (dysplasia vs normal, n=29 and 15) is listed as 0.94. In addition, in [4] (setting [10]), the “fluorescence signal from flat lesions” value is on record as “Several flat lesions are seen on fluorescence; also recorded: presence of flat lesions”, the “fluorescence signal from polyp” value was “increased intensity from the polyp in a heterogeneous pattern” and the “signal from normal colonic mucosa” value is reported as “minimal background”. In data set [4] (setting [11]), the “mean fold difference of T/B ratio QRH*-Cy5.5 vs PEH*-Cy5.5, flat lesions” value is on record as 2.05 and the “mean fold difference of T/B ratio QRH*-Cy5.5 vs PEH*-Cy5.5, polyps” value turned out to be 2.43. Besides, in data set [4] (topical 100 μM), the “T/B ratio (log2), flat lesions” value is listed as 1.39±0.34 log2; the “T/B ratio (log2), polyps” value was 1.90±0.60 log2; the “target-to-background ratio, flat lesions” value worked out at 2.7±0.7; the “target-to-background ratio, polyps” value was found to be 4.0±1.7. Further, the “difference in results between QRH*-Cy5.5 and PEH*-Cy5.5 (target-to-background)” value in data set [4] (topical 100 μM, 5 min) is recorded as “significant”.
In the case of VRPMPLQ, in [8], the “detection of dysplastic colorectal polyps” value is given as “used to detect human dysplastic colorectal polyps in vivo with confocal endomicroscopy”.
As to QRHKPREGGGSK(Cy5.5)-NH2 [QRH*-Cy5.5], the “fold change of fluorescence intensity, siCL- vs. siEGFR-transfected cells” value in [9] was found to be 3.2 fold.

(Values after article PMC4816258 (Clinical and Translational Gastroenterology, 2015).)
